# Source: PubChem BioAssay
# MC4R ag barr: MC4R agonists recruiting beta-arrestin, primary screen, cell-based, luminescence, agonist arm of biased-ligand search; Melanocortin receptor 4 (Homo sapiens), P32245; U2OS MC4R beta-arrestin complementation; percent of melanotan II response, DMSO zero; activation, % at 8.9 µM; 360,000 compounds, 0.98% hits; AID 540308, 2011;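 active = activation above a per-plate cutoff, the mean activation of sample wells on that plate plus 3 SD, cut at about 8% in these data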
# Target sequence (P32245 whole entry, looked up): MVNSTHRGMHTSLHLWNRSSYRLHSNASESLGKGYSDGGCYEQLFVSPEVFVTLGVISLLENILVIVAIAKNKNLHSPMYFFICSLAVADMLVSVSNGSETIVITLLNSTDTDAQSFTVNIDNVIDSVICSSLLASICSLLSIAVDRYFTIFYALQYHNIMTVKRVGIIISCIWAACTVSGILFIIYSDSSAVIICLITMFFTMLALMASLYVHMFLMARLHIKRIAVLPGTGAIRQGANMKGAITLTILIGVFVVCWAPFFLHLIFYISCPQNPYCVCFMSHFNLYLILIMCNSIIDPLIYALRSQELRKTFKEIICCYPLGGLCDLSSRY
# MsrA act: bovine MsrA enzyme activators, primary screen, biochemical, absorbance, HTS | 360,000 compounds, 0.3% hits | purified bovine MsrA, absorbance read-out | Methionine sulfoxide reductase A (Bos taurus) | activation, % at 10.6 µM; in the data active = activation above about 7.5%;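 also: 0% = vehicle and 100% = reference activator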
# MC4R antagonist: MC4R antagonists of cAMP signaling, primary screen, cell-based, TR-FRET, antagonist arm of biased-ligand search. 360,000 compounds, 0.48% hits. inhibition, % at 6.5 µM. Melanocortin receptor 4 (Homo sapiens), P32245. MC4R-expressing cells, MTII-stimulated cAMP, LANCE TR-FRET. AID 540295, 2011;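 active = inhibition above its plate's cutoff, the mean of tested wells on that plate plus 3 SD, cut at about 29% in these data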;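 also: 0% = Melanotan II alone and 100% = Melanotan II plus saturating MCL0020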
#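 material = U2OS cells stably expressing human melanocortin 4 receptor (MC4R) | also added = Melanotan II challenge | dosing = single nominal compound dose of 6.5 µM | detection = TR-FRET with Eu-cAMP and labeled anti-cAMP, 671 nm | replication = singlicate | timing = compound 30 min, challenge 1 h, detection 1 h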
# MsrA inhibitor: bovine MsrA enzyme inhibitors, primary screen, biochemical, absorbance, HTS; Methionine sulfoxide reductase A (Bos taurus); purified bovine MsrA, absorbance read-out; inhibition, % at 15.5 µM; 360,000 compounds, 0.75% hits; AID 651718, 2012; in the data active = inhibition above about 4.5%;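 also: 0% = vehicle wells with enzyme and 100% = reference inhibitor wells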
# An asterisk follows results filed as active; . = no result given. Hits are enriched below; roughly 2.3% of the tested compounds scored in any of these assays.
SMILES,MC4R ag barr,MsrA act,MC4R antagonist,MsrA inhibitor
COc1cc(OC)c(-c2sc(Nc3ccccc3)n[n+]2-c2ccc(F)cc2)cc1OC,-2.1,-10.7,-3.5,4.6*
COc1cc(C2N(C)C(=O)c3ccccc3N2C)ccc1O (stereo not drawn),-1.8,-3.4,-1.6,1.6
Cc1csc(N2CCN(c3cc4nc(-c5ccncc5)[nH]c4cc3Cl)CC2)n1,-0.1,-3.4,-4.7,0.4
COCc1[nH]nc2c1C1(C(=O)Nc3ccc(F)cc31)C(C#N)=C(N)O2 (stereo not drawn),-1.1,-2.8,4.8,1.4
CCCCN(C)C(=O)c1nc2ccccn2c1CN1CCN(c2ccccn2)CC1,-0.3,1.5,6.0,0.6
NC1=NC[C@H](CC2CCCCC2)N1CCc1cc(C(F)(F)F)cc(C(F)(F)F)c1,9.3*,-9.6,10.2,-3.2
CCCC1=C(C(=O)OCC)C(c2ccc(OC)c(CSc3ccccn3)c2)C(C#N)=C(N)O1 (stereo not drawn),2.7,-2.1,6.2,0.7
CC(=O)c1cccc(NC(=S)NC(=O)c2ccc(Br)cc2)c1,8.5*,-2.2,8.5,0.6
COc1ccccc1NC(=O)c1oc2ccccc2c1NC(=O)c1cc(OC)c(OC)c(OC)c1,-2.5,-2.4,-11.4,1.0
Cn1ncc(C#N)c1NC(=O)C1CC(c2c(F)cccc2Cl)=NO1 (stereo not drawn),-0.3,-11.0,-0.2,0.7
CCOc1cc(C(=O)Nc2ccc(N3CCN(C(C)=O)CC3)cc2)cc(OCC)c1OCC,-0.4,-0.8,3.2,1.0
CC(C)(C)C1=CC(=O)C(=O)C(C(C)(C)C)=C1,24.6*,-2.0,10.1,.
COc1cc(/C=N/NC(=O)c2ccc(O)cc2)ccc1OCC(=O)N1CC(C)OC(C)C1 (stereo not drawn),-0.8,-3.1,6.9,3.0
O=C(CSc1ccc(-c2ccc(F)cc2)nn1)NCc1ccco1,-1.6,0.8,4.4,-0.9
Cc1ccc(-c2nnn(CC(=O)Nc3ccc(S(=O)(=O)N4CCC(C)CC4)cc3)n2)cc1,12.6*,-1.8,-3.7,-0.2
COc1ccc(C2Nc3ccccc3C(=O)N2c2ccc(F)cc2)cc1CSc1ccccn1 (stereo not drawn),33.0*,-14.6,-2.6,0.2
COc1ccc(/C=C/C(=O)NC(=S)Nc2ccc(S(=O)(=O)Nc3cc(OC)ncn3)cc2)cc1,-1.2,-3.0,22.7,0.7
COc1ccc(CCNC(=O)C(=O)c2cn(CC(=O)N3CCOCC3)c3ccccc23)cc1,-2.7,-1.7,5.5,1.4
O=C(COC(=O)/C=C/c1ccccc1Cl)NC(=O)NCc1ccccc1,8.4*,-2.1,-1.9,1.6
O=C1C(Cl)=C(NCCN2CCCCC2)C(=O)c2ccccc21,-0.6,17.9*,-37.5,.
NC(Cc1ccc(Cl)cc1)c1csc(NC(=O)NCC2CCCCC2)n1 (stereo not drawn),8.5*,0.3,7.9,-0.8
O=C(COC(=O)c1ccc(F)cc1F)c1ccc[nH]1,0.8,-3.1,5.6,-0.2
CCOc1cc(Br)cc(/C=C2\SC(=Nc3ccccc3)NC2=O)c1O,10.2*,-1.4,9.6,3.8
OCCCn1c(-c2ccccc2)nc(=S)c2c1CCCC2,0.8,-2.1,14.6,3.6
Cc1cccc(C(=O)c2ccccc2C(=O)O)c1O,-0.8,-3.1,-3.6,0.3
SMILES,MC4R ag barr,MsrA act,MC4R antagonist,MsrA inhibitor
Cc1ccsc1/C=N/NC(=O)c1ccc2c(c1)OCCO2,-2.2,-4.9,8.1,3.5
COc1ccccc1/C=C/C=N/NC(=O)c1ccco1,-1.0,-6.3,-14.6,4.6*
O=C(CN(CCc1ccccc1)S(=O)(=O)c1ccc(Br)cc1)N/N=C/c1ccc2c(c1)OCO2,8.5*,-3.6,12.3,-0.3
CCOC(=O)CSc1nc2sc3c(c2c(=O)n1-c1ccc(C)cc1)CCN(C)C3,1.3,-8.5,-1.3,4.6*
CC(=O)Nc1cc(-c2cccc(F)c2)cn2c(-c3ccccc3)cnc12,9.4*,-2.5,0.5,0.9
CC(/C=C/c1ccco1)=N/NC(=O)CNc1ccccc1C,1.2,-9.1,-3.8,2.0
O=C(CNc1cccc(C(F)(F)F)c1)N/N=C/c1cn(-c2ccccc2)nc1-c1ccccc1,1.8,-8.1,-2.6,4.6*
O=C(NCc1ccco1)c1cc(S(=O)(=O)N2CCCCC2)ccc1Cl,0.1,-0.7,-0.3,0.5
Cc1ccc2nc(SCC(=O)Nc3cccc(F)c3)nc(=O)n2c1,-1.3,-3.5,0.1,5.1*
